{"source": "ChEMBL document CHEMBL4007420", "about": "“Structural Optimization and Pharmacological Evaluation of Inhibitors Targeting Dual-Specificity Tyrosine Phosphorylation-Regulated Kinases (DYRK) and CDC-like kinases (CLK) in Glioblastoma” (J Med Chem, 2017)", "key": {"[1]": {"biological_target": "T1, Dual specificity tyrosine-phosphorylation-regulated kinase 1A (Homo sapiens, UniProt Q13627)", "assay": "Stabilization of DYRK1A in human U251 cell lysate at 10 uM preincubated for 1 hr followed by incubation at 40 to 70 degreeC for 3 mins by cellular thermal shift assay"}, "[2]": {"assay": "Cytotoxicity against patient-derived SJH1 cells assessed as reduction in cell viability after 3 days by Alamar blue assay", "type": "functional, cell-based", "settings": "Homo sapiens, SJH1, 72 h", "summary_of_the_method": "(§1)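 The patient-derived glioblastoma lines were grown as stem cells under defined conditions to keep the phenotype and genotype of the resected tumours. Viability after treatment was read with Alamar blue.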"}, "A 172 [3]": {"system": "A 172", "assay": "Antiinvasive activity in human A172 cells assessed as velocity of invasion at 5 uM measured up to 20 hrs by matrigel assay (reference value: 2659 to 3047 micrometer/hr)", "type": "functional"}, "[4]": {"assay": "Antimigratory activity in patient-derived RN1 cells assessed as velocity of migration at 5 uM measured up to 20 hrs by wound scratch assay (reference value: 937 to 1174 micrometer/hr)", "type": "functional, Homo sapiens", "summary_of_the_method": "(§2)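 Wound-healing migration assay: cell movement across the wound is measured as velocity (µm/h). Compounds were tested at 0, 1.0, 5.0 and 10.0 µM. Values are mean ± SEM of 3 independent experiments.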"}, "[5]": {"biological_target": "T2, Dual specificity protein kinase CLK1 (Homo sapiens, UniProt P49759)", "assay": "Inhibition of CLK1 (unknown origin) using KKGRSRSRSRSRSR as substrate after 40 mins in presence of [gamma-33P]ATP by microbeta scintillation counting", "summary_of_the_method": "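CLK1 was assayed with RS peptide substrate at 100 µM ATP.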"}, "[6]": {"biological_target": "T1, Dual specificity tyrosine-phosphorylation-regulated kinase 1A", "assay": "Inhibition of DYRK1A in human U251 cell lysate assessed as EGF induced EGFR degradation at 2.5 uM by measuring basal EGFR half life in presence of cycloheximide by Western blot analysis (reference value: 25.6 +/- 7.6 min)", "summary_of_the_method": "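U251 cells were pretreated with 2.5 µM compound or DMSO for 4 h, then given cycloheximide (30 µg/mL, 1 h). EGF (100 ng/mL) was added for 0–120 min. EGFR was detected by Western blot, normalized to β-actin and expressed as % of 0 min. Half-life came from non-linear regression, as mean ± SEM of 3 independent experiments.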"}, "[7]": {"assay": "Cytotoxicity against patient-derived RN1 cells assessed as reduction in cell viability after 3 days by Alamar blue assay", "type": "functional, cell-based", "settings": "Homo sapiens, RN1, 72 h", "summary_of_the_method": "as §1"}, "U-251 [8]": {"system": "U-251", "assay": "Antimigratory activity in human U251 cells assessed as velocity of migration at 5 uM measured up to 20 hrs by wound scratch assay (reference value: 2159 to 2653 micrometer/hr)", "type": "functional", "summary_of_the_method": "as §2"}, "A 172 [9]": {"system": "A 172", "assay": "Antimigratory activity in human A172 cells assessed as velocity of migration at 10 uM measured up to 20 hrs by wound scratch assay (reference value: 2650 to 3123 micrometer/hr)", "type": "functional", "summary_of_the_method": "as §2"}, "A 172 [10]": {"system": "A 172", "assay": "Antimigratory activity in human A172 cells assessed as velocity of migration at 5 uM measured up to 20 hrs by wound scratch assay (reference value: 2650 to 3123 micrometer/hr)", "type": "functional", "summary_of_the_method": "as §2"}, "[11]": {"assay": "Antimigratory activity in patient-derived RN1 cells assessed as velocity of migration at 10 uM measured up to 20 hrs by wound scratch assay (reference value: 937 to 1174 micrometer/hr)", "type": "functional, Homo sapiens", "summary_of_the_method": "as §2"}, "[12]": {"biological_target": "T1, Dual specificity tyrosine-phosphorylation-regulated kinase 1A", "assay": "Inhibition of DYRK1A (unknown origin) using woodtide as substrate after 10 mins in presence of [gamma-33P]ATP by microbeta scintillation counting"}, "[13]": {"assay": "Antimigratory activity in patient-derived RN1 cells assessed as velocity of migration at 1 uM measured up to 20 hrs by wound scratch assay (reference value: 937 to 1174 micrometer/hr)", "type": "functional, Homo sapiens", "summary_of_the_method": "as §2"}, "U-251 [14]": {"system": "U-251", "assay": "Anticlonogenic activity against human U251 cells after 10 to 12 days by toluidine blue staining based assay", "type": "functional, cell-based", "summary_of_the_method": "(§3)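 Cells were exposed to compound for 10 days, then colonies were fixed, stained with Toluidine Blue and counted. […] Values are mean ± SEM of 3 independent experiments, each in duplicate, with one-way ANOVA and Dunnett's test against vehicle.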"}, "[15]": {"biological_target": "T3, Dual specificity tyrosine-phosphorylation-regulated kinase 2 (Homo sapiens, UniProt Q92630)", "T3 sequence (Q92630 whole entry)": "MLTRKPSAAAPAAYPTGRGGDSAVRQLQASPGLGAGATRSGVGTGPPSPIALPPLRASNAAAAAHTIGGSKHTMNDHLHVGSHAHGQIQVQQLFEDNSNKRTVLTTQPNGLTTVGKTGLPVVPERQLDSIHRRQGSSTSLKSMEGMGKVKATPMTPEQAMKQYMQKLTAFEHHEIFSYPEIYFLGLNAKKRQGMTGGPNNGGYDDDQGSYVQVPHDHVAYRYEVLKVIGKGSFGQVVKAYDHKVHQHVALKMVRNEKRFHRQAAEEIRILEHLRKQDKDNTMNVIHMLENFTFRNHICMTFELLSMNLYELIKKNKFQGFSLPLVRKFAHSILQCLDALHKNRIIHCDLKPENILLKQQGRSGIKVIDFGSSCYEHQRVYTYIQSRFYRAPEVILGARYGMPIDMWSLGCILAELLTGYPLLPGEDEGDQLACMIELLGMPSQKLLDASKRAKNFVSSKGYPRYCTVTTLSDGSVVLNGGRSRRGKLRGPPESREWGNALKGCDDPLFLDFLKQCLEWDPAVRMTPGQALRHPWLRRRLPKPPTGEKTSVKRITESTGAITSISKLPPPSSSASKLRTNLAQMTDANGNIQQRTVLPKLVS", "assay": "Inhibition of DYRK2 (unknown origin) using woodtide as substrate after 40 mins in presence of [gamma-33P]ATP by microbeta scintillation counting"}, "A 172 [16]": {"system": "A 172", "assay": "Cytotoxicity against human A172 cells assessed as reduction in cell viability after 3 days by Alamar blue assay", "type": "functional, cell-based", "settings": "A 172, 72 h"}, "A 172 [17]": {"system": "A 172", "assay": "Antimigratory activity in human A172 cells at 5 uM measured up to 20 hrs by wound scratch assay", "type": "functional", "settings": "A 172, 20 h", "summary_of_the_method": "as §2"}, "[18]": {"assay": "(§4) Anticlonogenic activity against patient-derived RN1 cells after 10 to 12 days by toluidine blue staining based assay", "type": "functional, cell-based, Homo sapiens", "summary_of_the_method": "as §3"}, "RN1": {"system": "RN1", "assay": "as §4", "type": "functional, cell-based", "settings": "Homo sapiens", "summary_of_the_method": "as §3"}, "[19]": {"biological_target": "Dual specificity tyrosine-phosphorylation-regulated kinase 1B (Homo sapiens, UniProt Q9Y463)", "sequence (Q9Y463 whole entry, looked up)": "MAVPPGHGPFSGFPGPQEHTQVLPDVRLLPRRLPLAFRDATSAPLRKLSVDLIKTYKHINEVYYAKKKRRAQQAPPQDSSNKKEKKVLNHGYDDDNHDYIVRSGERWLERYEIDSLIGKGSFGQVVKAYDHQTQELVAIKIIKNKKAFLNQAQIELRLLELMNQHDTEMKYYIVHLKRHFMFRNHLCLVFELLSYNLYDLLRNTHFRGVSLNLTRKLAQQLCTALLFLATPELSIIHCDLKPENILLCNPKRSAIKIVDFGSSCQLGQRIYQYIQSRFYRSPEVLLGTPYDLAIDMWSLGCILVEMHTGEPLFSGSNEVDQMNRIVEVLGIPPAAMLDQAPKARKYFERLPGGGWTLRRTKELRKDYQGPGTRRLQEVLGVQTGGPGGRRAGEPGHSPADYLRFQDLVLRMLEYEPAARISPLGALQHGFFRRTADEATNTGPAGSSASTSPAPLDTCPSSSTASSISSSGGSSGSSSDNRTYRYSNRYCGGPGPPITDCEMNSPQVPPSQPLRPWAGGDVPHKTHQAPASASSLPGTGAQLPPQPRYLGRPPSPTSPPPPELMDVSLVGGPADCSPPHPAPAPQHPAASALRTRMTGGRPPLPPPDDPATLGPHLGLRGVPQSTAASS", "assay": "Stabilization of DYRK1B in human U251 cell lysate at 10 uM preincubated for 1 hr followed by incubation at 40 to 70 degreeC for 3 mins by cellular thermal shift assay"}, "A 172 [20]": {"system": "A 172", "assay": "Antiinvasive activity in human A172 cells assessed as velocity of invasion at 1 uM measured up to 20 hrs by matrigel assay (reference value: 2659 to 3047 micrometer/hr)", "type": "functional"}, "[21]": {"assay": "Cytotoxicity against patient-derived WK1 cells assessed as reduction in cell viability after 5 days by Alamar blue assay", "type": "functional, cell-based", "settings": "Homo sapiens, WK1, 120 h", "summary_of_the_method": "as §1"}, "U-251 [22]": {"system": "U-251", "assay": "Antimigratory activity in human U251 cells assessed as velocity of migration at 10 uM measured up to 20 hrs by wound scratch assay (reference value: 2159 to 2653 micrometer/hr)", "type": "functional", "summary_of_the_method": "as §2"}, "[23]": {"biological_target": "T2, Dual specificity protein kinase CLK1", "assay": "Stabilization of CLK1 in human U251 cell lysate at 10 uM preincubated for 1 hr followed by incubation at 40 to 70 degreeC for 3 mins by cellular thermal shift assay"}, "[24]": {"assay": "Cytotoxicity against patient-derived JK2 cells assessed as reduction in cell viability after 3 days by Alamar blue assay", "type": "functional, cell-based", "settings": "Homo sapiens, JK2, 72 h", "summary_of_the_method": "as §1"}}, "note": "The source made the active and inactive calls. No cut-off for these calls is given here.", "data": [{"smiles": "Nc1ccc(-c2cnc3[nH]cc(-c4ccc(O)cc4)c3c2)cc1", "values": [{"measurement": "Activity", "setting": "[1]", "result": "Active"}, {"measurement": "EC50", "setting": "[2]", "result": 3200, "unit": "nM"}, {"measurement": "Activity", "setting": "A 172 [3]", "result": 1538, "unit": "um/hr"}, {"measurement": "Activity", "setting": "[4]", "result": 118, "unit": "um/hr"}, {"measurement": "IC50", "setting": "[5]", "result": 34, "unit": "nM"}, {"measurement": "T1/2", "setting": "[6]", "result": 11.3, "unit": "min"}, {"measurement": "EC50", "setting": "[7]", "result": 1100, "unit": "nM"}, {"measurement": "Activity", "setting": "U-251 [8]", "result": 127, "unit": "um/hr"}, {"measurement": "Activity", "setting": "A 172 [9]", "result": 131, "unit": "um/hr"}, {"measurement": "Activity", "setting": "A 172 [10]", "result": 728, "unit": "um/hr"}, {"measurement": "Activity", "setting": "[11]", "result": 208, "unit": "um/hr"}, {"measurement": "IC50", "setting": "[12]", "result": 43, "unit": "nM"}, {"measurement": "Activity", "setting": "[13]", "result": 355, "unit": "um/hr"}, {"measurement": "EC50", "setting": "U-251 [14]", "result": 180, "unit": "nM"}, {"measurement": "IC50", "setting": "[15]", "result": 567, "unit": "nM"}, {"measurement": "EC50", "setting": "A 172 [16]", "result": "1600 to 4600", "unit": "nM"}, {"measurement": "inhibition at 5 µM", "setting": "A 172 [17]", "result": "> 75", "unit": "%"}, {"measurement": "EC50", "setting": "[18]", "result": 800, "unit": "nM"}, {"measurement": "Activity", "setting": "RN1", "result": "Dose-dependent effect"}, {"measurement": "Activity", "setting": "[19]", "result": "Active"}, {"measurement": "Activity", "setting": "A 172 [20]", "result": 2675, "unit": "um/hr"}, {"measurement": "EC50", "setting": "[21]", "result": 900, "unit": "nM"}, {"measurement": "Activity", "setting": "U-251 [22]", "result": 129, "unit": "um/hr"}, {"measurement": "Activity", "setting": "[23]", "result": "Active"}, {"measurement": "EC50", "setting": "[24]", "result": 8000, "unit": "nM"}]}]}
